Experimental data from ChEMBL document CHEMBL1130075, “(2-Methyl-5-(methylsulfonyl)benzoyl)guanidine Na+/H+ antiporter inhibitors” (J Med Chem, 1997).

target: Sodium/hydrogen exchanger (Oryctolagus cuniculus, UniProt P23791+P50482+P26432); assay: Inhibition of 5-N-(ethyl isopropyl)-amiloride[EIPA]-sensitive Na+ uptake into acidified rabbit erythrocytes.; type: functional
In short: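 Rabbit blood (heparinized) red cells, washed, acidified in pH 6.2 KCl buffer with ouabain, 10 min 37 °C; internal pH clamped with 200 μM DIDS and 1 mM acetazolamide, 30 min 37 °C. Uptake 5 min at 37 °C in pH 8.0 buffer with 10 mM NaCl plus ²²Na tracer, 1% DMSO. Triplicates; counts with 10 μM EIPA subtracted; IC50 by nonlinear fit.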

| SMILES | IC50 [µM] |
| --- | --- |
| COc1cc(C)c(C(=O)N=C(N)N)cc1S(C)(=O)=O | 0.016 |
| Cc1c(C(=O)N=C(N)N)cc(S(C)(=O)=O)c(Cl)c1Cl | 0.029 |
| Cc1cc(N2CCCC2)c(S(C)(=O)=O)cc1C(=O)N=C(N)N | 0.011 |
| Cc1cc(Sc2cccc(Cl)c2)c(S(C)(=O)=O)cc1C(=O)N=C(N)N | 0.037 |
| Cc1c(C(=O)N=C(N)N)cc(S(C)(=O)=O)c(Cl)c1C | 0.058 |
| Cc1cc(-c2ccc(Cl)cc2Cl)c(S(C)(=O)=O)cc1C(=O)N=C(N)N | 0.042 |
| Cc1cc(O)c(S(C)(=O)=O)cc1C(=O)N=C(N)N | 0.22 |
| Cc1cc(N2CCC(N)CC2)c(S(C)(=O)=O)cc1C(=O)N=C(N)N | 0.0098 |
| Cc1cc(Oc2cncc(Cl)c2)c(S(C)(=O)=O)cc1C(=O)N=C(N)N | 0.014 |
| CCc1cc(Oc2cccnc2)c(S(C)(=O)=O)cc1C(=O)N=C(N)N | 0.027 |
| Cc1ccc(C(=O)N=C(N)N)cc1S(C)(=O)=O | 0.21 |
| Cc1ccc(-c2ccc(C(=O)N=C(N)N)cc2S(C)(=O)=O)cc1 | 0.1 |
| Cc1cc(Nc2ncccn2)c(S(C)(=O)=O)cc1C(=O)N=C(N)N | 0.0083 |
| Cc1cc(C2CCC2)c(S(C)(=O)=O)cc1C(=O)N=C(N)N | 0.0082 |
| Cc1cc(Oc2ccccc2Cl)c(S(C)(=O)=O)cc1C(=O)N=C(N)N | 0.014 |
| CS(=O)(=O)c1cc(C(=O)N=C(N)N)ccc1C#N | 0.14 |
| CCC(C)c1cc(C)c(C(=O)N=C(N)N)cc1S(C)(=O)=O (stereo not drawn) | 0.008 |
| CS(=O)(=O)c1cc(C(=O)N=C(N)N)c(N)cc1N1CCCC(O)C1 (stereo not drawn) | 0.16 |
| Cc1c(C(=O)N=C(N)N)cc(S(C)(=O)=O)cc1-n1cccc1 | 0.1 |
| CS(=O)(=O)c1cc(C(=O)N=C(N)N)c(Cl)cc1Oc1cccnc1 | 0.052 |
| Cc1cc(-n2cnc3ccccc32)c(S(C)(=O)=O)cc1C(=O)N=C(N)N | 0.1 |
| Cc1cc(Oc2ccc(Cl)cc2)c(S(C)(=O)=O)cc1C(=O)N=C(N)N | 0.013 |
| Cc1cc(Sc2ccncc2)c(S(C)(=O)=O)cc1C(=O)N=C(N)N | 0.013 |
| Cc1cn(-c2cc(C)c(C(=O)N=C(N)N)cc2S(C)(=O)=O)cn1 | 0.028 |

| SMILES | IC50 [µM] |
| --- | --- |
| Cc1c(C(=O)N=C(N)N)ccc(Cl)c1S(C)(=O)=O | 0.13 |
| CCc1cc(Cl)c(S(C)(=O)=O)cc1C(=O)N=C(N)N | 0.063 |
| Cc1cc(Sc2ccccc2Cl)c(S(C)(=O)=O)cc1C(=O)N=C(N)N | 0.014 |
| Cc1cc(-c2ccc(Cl)cc2)c(S(C)(=O)=O)cc1C(=O)N=C(N)N | 0.045 |
| Cc1cc(Nc2ccccc2)c(S(C)(=O)=O)cc1C(=O)N=C(N)N | 0.021 |
| CS(=O)(=O)c1cc(C(=O)N=C(N)N)c(F)cc1F | 0.63 |
| Cc1cc(OCc2ccccc2)c(S(C)(=O)=O)cc1C(=O)N=C(N)N | 0.028 |
| CS(=O)(=O)c1cc(C(=O)N=C(N)N)ccc1-n1ccc(=O)cc1 | 0.71 |
| CCOc1cc(C)c(C(=O)N=C(N)N)cc1S(C)(=O)=O | 0.019 |
| Cc1ccc(S(C)(=O)=O)cc1C(=O)N=C(N)N | 0.15 |
| Cc1cc(Cl)c(S(C)(=O)=O)cc1C(=O)N=C(N)N | 0.025 |
| CSc1cc(C)c(C(=O)N=C(N)N)cc1S(C)(=O)=O | 0.006 |
| Cc1cc(OC(C)C)c(S(C)(=O)=O)cc1C(=O)N=C(N)N | 0.019 |
| Cc1cc(N2CCCCC2)c(S(C)(=O)=O)cc1C(=O)N=C(N)N | 0.021 |
| CCc1cc(OC)c(S(C)(=O)=O)cc1C(=O)N=C(N)N | 0.03 |
| CS(=O)(=O)c1cc(C(=O)N=C(N)N)c(Cl)cc1Cl | 0.14 |
| Cc1cc(Oc2cccnc2)c(S(C)(=O)=O)cc1C(=O)N=C(N)N | 0.0088 |
| Cc1c(C(=O)N=C(N)N)cc(S(C)(=O)=O)c(Cl)c1[N+](=O)[O-] | 0.044 |
| CCSc1cc(C)c(C(=O)N=C(N)N)cc1S(C)(=O)=O | 0.0059 |
| Cc1cc(OC2CCCCC2)c(S(C)(=O)=O)cc1C(=O)N=C(N)N | 0.037 |
| Cc1cc(-n2cccn2)c(S(C)(=O)=O)cc1C(=O)N=C(N)N | 0.025 |
| CS(=O)(=O)c1cc(C(=O)N=C(N)N)c(Cl)cc1N1CCC(N)CC1 | 0.02 |
| CS(=O)(=O)c1cc(C(=O)N=C(N)N)c(N)cc1N1CCCCC1 | 0.19 |
| CS(=O)(=O)c1cc(C(=O)N=C(N)N)ccc1Oc1cccnc1 | 0.076 |

| SMILES | IC50 [µM] |
| --- | --- |
| CS(=O)(=O)c1cc(C(=O)N=C(N)N)ccc1N1CCCC(O)C1 (stereo not drawn) | 0.065 |
| Cc1cc(OC(C)(C)C)c(S(C)(=O)=O)cc1C(=O)N=C(N)N | 0.0094 |
| COc1ccc(C(=O)N=C(N)N)cc1S(C)(=O)=O | 0.27 |
| Cc1cc(N2CCCC(O)C2)c(S(C)(=O)=O)cc1C(=O)N=C(N)N (stereo not drawn) | 0.03 |
| Cc1cc(Sc2ccc(Cl)cc2)c(S(C)(=O)=O)cc1C(=O)N=C(N)N | 0.019 |
| Cc1cc(-c2cc(C(F)(F)F)cc(C(F)(F)F)c2)c(S(C)(=O)=O)cc1C(=O)N=C(N)N | 2.8 |
| Cc1ccc(-c2cc(C)c(C(=O)N=C(N)N)cc2S(C)(=O)=O)cc1 | 0.025 |
| CS(=O)(=O)c1cc(C(=O)N=C(N)N)ccc1N1CCCCC1 | 0.13 |
| Cc1c(C(=O)N=C(N)N)ccc(Oc2cccnc2)c1S(C)(=O)=O | 2.2 |
| CS(=O)(=O)c1cc(C(=O)N=C(N)N)c(N)cc1Cl | 0.13 |
| Cc1cc(Oc2cccc(Cl)c2)c(S(C)(=O)=O)cc1C(=O)N=C(N)N | 0.021 |
| CCc1cc(-n2ccc(=O)cc2)c(S(C)(=O)=O)cc1C(=O)N=C(N)N | 0.93 |
| Cc1cc(Nc2ccccn2)c(S(C)(=O)=O)cc1C(=O)N=C(N)N | 0.0092 |
| CS(=O)(=O)c1cc(C(=O)N=C(N)N)ccc1Br | 0.18 |
| CS(=O)(=O)c1cc(C(=O)N=C(N)N)ccc1Cl | 0.38 |
| Cc1cc(SC(C)(C)C)c(S(C)(=O)=O)cc1C(=O)N=C(N)N | 0.022 |
| COc1cc(N2CCC(N)CC2)c(S(C)(=O)=O)cc1C(=O)N=C(N)N | 0.073 |
| Cc1cc(-n2ccnc2C)c(S(C)(=O)=O)cc1C(=O)N=C(N)N | 0.029 |
| CS(=O)(=O)c1cc(C(=O)N=C(N)N)c(Cl)cc1-n1ccnc1 | 0.13 |
| Cc1c(C(=O)N=C(N)N)cc(S(C)(=O)=O)c(-n2ccnc2)c1C | 0.29 |
| Cc1cc(-c2cc(Cl)cc(Cl)c2)c(S(C)(=O)=O)cc1C(=O)N=C(N)N | 0.13 |
| Cc1cc(-c2ccc(F)cc2)c(S(C)(=O)=O)cc1C(=O)N=C(N)N | 0.036 |
| Cc1cc(Nc2cccc(Cl)c2)c(S(C)(=O)=O)cc1C(=O)N=C(N)N | 0.033 |
| Cc1c(C(=O)N=C(N)N)cc(S(C)(=O)=O)c(Oc2cccnc2)c1C | 0.023 |

| SMILES | IC50 [µM] |
| --- | --- |
| CCc1cc(N2CCC(O)CC2)c(S(C)(=O)=O)cc1C(=O)N=C(N)N | 0.041 |
| CS(=O)(=O)c1cc(C(=O)N=C(N)N)c(N2CCCCC2)cc1N1CCCCC1 | 1 |
| Cc1cc(C#N)c(S(C)(=O)=O)cc1C(=O)N=C(N)N | 0.07 |
| Cc1cc(C(F)(F)F)c(S(C)(=O)=O)cc1C(=O)N=C(N)N | 0.037 |
| CCN(CC)Cc1cc(Br)c(S(C)(=O)=O)cc1C(=O)N=C(N)N | 9.5 |
| Cc1cc(N)c(S(C)(=O)=O)cc1C(=O)N=C(N)N | 0.016 |
| CCc1cc(N2CCCCC2)c(S(C)(=O)=O)cc1C(=O)N=C(N)N | 0.025 |
| Cc1c(C(=O)N=C(N)N)cc(S(C)(=O)=O)c(C)c1C | 0.055 |
| Cc1cc(Oc2ccccc2)c(S(C)(=O)=O)cc1C(=O)N=C(N)N | 0.01 |
| CS(=O)(=O)c1cc(C(=O)N=C(N)N)ccc1N1CCC(N)CC1 | 0.16 |
| Cc1cc(F)c(S(C)(=O)=O)cc1C(=O)N=C(N)N | 0.044 |
| Cc1cc(Br)c(C(=O)N=C(N)N)cc1S(C)(=O)=O | 0.07 |
| Cc1cc(-c2ccccc2)c(S(C)(=O)=O)cc1C(=O)N=C(N)N | 0.019 |
| CS(=O)(=O)c1cc(C(=O)N=C(N)N)ccc1-n1ccnc1 | 0.15 |
| Cc1cc(OC2CCCC2)c(S(C)(=O)=O)cc1C(=O)N=C(N)N | 0.027 |
| Cc1cc(C)c(S(C)(=O)=O)cc1C(=O)N=C(N)N | 0.011 |
| Cc1c(C(=O)N=C(N)N)cc(S(C)(=O)=O)c(C#N)c1C | 0.37 |
| CCc1cc(Br)c(S(C)(=O)=O)cc1C(=O)N=C(N)N | 0.041 |
| Cc1cc(Sc2ccccc2)c(S(C)(=O)=O)cc1C(=O)N=C(N)N | 0.014 |
| CS(=O)(=O)c1cc(C(=O)N=C(N)N)c(Cl)cc1N1CCCC(O)C1 (stereo not drawn) | 0.06 |
| Cc1cc(-n2ccnc2)c(S(C)(=O)=O)cc1C(=O)N=C(N)N | 0.023 |
